E coli WT exp: E. coli BW25113 growth inhibition, expanded screen; OD600 absorbance; growth inhibition, % at 100 µM; 0.15% of 98,000 active; AID 710;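 active means growth inhibition above about 50% at one test dose, limit read from the data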;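 further: growth measured after 20 h incubation at 37 °C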
tolC growth inh: E. coli tolC mutant growth inhibition; E. coli BW25113 tolC mutant growth, OD615; growth inhibition, % at 10 µM (by protocol); 2.2% of 65,000 active; AID 573;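 active means growth inhibition at or above a cutoff equal to the mean over every tested compound plus 3 SD, cut at about 60% in these data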;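 further: growth measured after 20 h incubation at 37 °C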
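Test system – E. coli BW25113 ΔtolC::kan, tolC deletion mutant strain · Detection – OD at 615 nm · Buffer or medium – LB with kanamycin 50 µg/mL · Times – 20 h compound exposure of bacteria at 37 °C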
H69AR inhibit: growth inhibitors of human H69AR lung tumor cells. 6% of 85,000 active. H69AR lung tumor viability, ATP luminescence, 72 h; stronger effect = lower value. viability, % at 10 µM;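 active means viability at or below 40%; inactive means viability above 40%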;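 further: multidrug resistant small cell line overexpressing MRP-1 efflux transporter; 100% = mean luminescence of untreated control wells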
Jurkat viability: cytotoxic compounds reducing Jurkat cell viability; Jurkat E6.1 viability, ATP luminescence, 48 h; inhibition, % at 4 µM; 1.2% of 56,000 active;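 active means inhibition above the mean inhibition of all tested compounds plus 3 SD, cut at about 28% in these data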
HUVEC prolif 384: human endothelial cell proliferation inhibition. AID 648. 1.1% of 86,000 active. HUVEC proliferation, CellTiter-Glo luminescence, 72 h; stronger effect = lower value. viability, % at 10 µM (by protocol);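 active means viability at or below 30%; inactive means viability above 30%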;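 further: 100% = median luminescence of DMSO-only cell control wells on each plate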
Lung fibro prol: blocks proliferation of human lung fibroblasts | LL 47 human lung fibroblast viability, ATP luminescence; stronger effect = lower value | AID 719 | viability, % at 10 µM | 1.1% of 85,000 active;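 active means viability at or below 50% in the single dose screen; inactive means viability above 50%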;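 further: compound exposure lasted 72 h before the ATP readout; 100% = median luminescence of untreated cell-only wells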
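Material: human LL 47 lung fibroblast cells; quantity: 1,150 cells/well; medium: IMEM plus 15% FBS; doses: 0.1% DMSO in all compound wells; timing: overnight attachment after seeding, then 72 h compound exposure at 37 °C; detection: CellTiter-Glo luminescence; measure: % viability of median cell-only signal; controls: cell-only wells, no compound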
* hit, by the source's call; . = no result given. Only some compounds are listed: those with a hit (about 6.4% of all), similar ones and a draw of the others.

SMILES | E coli WT exp | tolC growth inh | H69AR inhibit | Jurkat viability | HUVEC prolif 384 | Lung fibro prol
O=C(Nc1ccc(Cl)cc1C(=O)c1ccccc1)c1ccc(Br)o1 | -3.0 | . | . | . | . | .
Cc1sc2ncn(CC(=O)NCCCC(=O)N3CCC4(CC3)OCCO4)c(=O)c2c1C | 0.0 | . | . | . | . | .
O=c1[nH]c(=O)n(-c2ccc(F)cc2)c(O)c1C=Nc1ccccc1N1CCCC1 | -7.0 | -8.6 | 61.9 | 2.6 | 90.9 | 98.2
CN(C)C1(c2nnnn2CCOC(=O)Nc2ccc(Cl)cc2)CCCCC1 | -5.0 | 100.0* | 57.0 | 1.2 | 108.1 | 92.3
FC(F)(F)c1ccc2c(c1)NP(=S)(N1CCOCC1)c1nccn1-2 (configuration not stated) | -6.0 | 8.6 | 66.3 | . | 94.4 | 94.3
O=C1NC(=O)C2(Cc3ccccc3N3CCCC32)C(=O)N1c1cccc(Cl)c1 (configuration not stated) | -21.0 | 0.1 | 98.0 | -5.3 | 86.0 | 92.3
CCCCCn1c(=O)c(C(=O)NCc2ccncc2)c(O)c2ccccc21 | 0.0 | 43.0 | 14.4* | -3.9 | 67.3 | 60.4
Cc1c(NC(=O)C(C)OC(=O)Cc2ccccc2)c(=O)n(-c2ccccc2)n1C (configuration not stated) | -1.0 | . | . | . | . | .
CCCCCn1c(=O)c(C(=O)Nc2ccncc2)c(O)c2ccccc21 | . | 17.6 | 5.1* | 2.1 | 68.8 | 49.0*
O=C(N/N=C1/CN2CCC1CC2)c1cc2ccccc2cc1O | 3.0 | . | 37.5* | . | 107.5 | 75.0
CCOC(=O)c1c(C)n(Cc2ccccc2)c2ccc(OCC(O)CN3C(=O)CNC3=O)cc12 (configuration not stated) | -5.0 | 3.2 | 27.3* | 2.4 | 86.4 | 101.9
CCCCn1c(O)c(C=NC2CC3CCC2(C)C3(C)C)c(=O)[nH]c1=O (configuration not stated) | -2.0 | 31.4 | 15.0* | 5.4 | 97.8 | 96.0
O=C(Cn1cc(C(=O)c2ccccc2F)c2ccccc21)NCc1ccco1 | -3.0 | -18.1 | 111.7 | 1.6 | 74.2 | 43.1*
CC(/C=N/NC(=O)c1n[nH]c2c1CCC2)=C\c1ccccc1 | -14.0 | . | 22.8* | . | 36.3 | 45.9*
CC12CCC(=O)C=C1CCC1C2CCC2(C)C(O)CCC12 (configuration not stated) | 1.0 | 25.1 | 97.2 | 20.4 | 29.5* | 97.8
CCS(=O)(=O)N1CCC(C(=O)N2CCC3(CC2)OCCO3)CC1 | 4.0 | -12.7 | 104.1 | 0.7 | 108.2 | 114.7
Cc1ccc(-c2nc3ccccc3c(=O)n2-c2ncccc2C)cc1 | 2.0 | . | . | . | . | .
C=CCn1c(O)c(C(C)=NCc2cc(OC)cc(OC)c2)c(=O)[nH]c1=O | -1.0 | -1.4 | 37.6* | 37.4* | 26.1* | 48.1*
Brc1ccc(CN2CCNCC2)s1 | 1.0 | . | 105.5 | . | 108.2 | 102.8
CCC(=NCc1ccc2c(c1)OCO2)c1c(O)n(C2CCCCC2)c(=O)[nH]c1=O | -6.0 | 74.7* | 50.7 | 9.8 | 63.6 | 106.8
CCc1cc2c(s1)NC(=O)CN=C2c1cccs1 | 12.0 | 15.6 | 23.1* | 4.5 | 79.2 | 91.3
Cc1nc2cc(C(=O)N3CCC4(CC3)OCCO4)ccc2n1-c1ccc(Br)cc1 | -1.0 | 21.9 | 55.9 | -6.8 | 95.8 | 89.4
CC(=NCC1CCCO1)c1c(O)n(C)c(=O)n(C)c1=O (configuration not stated) | -1.0 | -18.5 | 101.9 | 1.4 | 104.2 | 97.1
CCN(CC)c1ccc(N=Cc2c(O)n(CCC3=CCCCC3)c(=O)[nH]c2=O)cc1 | -11.0 | -10.4 | 16.6* | -1.1 | 70.7 | 88.5
COc1ccc(CCNC(=O)c2c(N)n(CCN3CCOCC3)c3nc4ccccc4nc23)cc1 | -9.0 | 50.2 | 22.0* | 2.8 | 54.3 | 78.8
FC(F)(F)c1ccc2c(c1)N(CCCN1CCN(CCCl)CC1)c1ccccc1S2 | 18.0 | . | 1.4* | . | 36.5 | 88.7

Bioassay records from PubChem BioAssay.
